In the EternaBench riboswitch data:

System: MS2 coat protein
Assay: apparent Kd, MS2 coat protein; higher = weaker binding; RNA-MaP array; FMN 200 µM where present
How it was run: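 Green signal was scaled to red-channel RNA signal and control-cluster median Fmax, and the apparent Kd was taken as the median of filtered per-cluster binding-curve fits. The binding series used SNAP-549-labelled MS2 coat protein from 0.7 or 1.5 nM, doubling to 3 µM, on designs transcribed by stalled E. coli RNA polymerase on Illumina sequencing-chip clusters. Each series ran without and then with constant ligand in 100 mM Tris-HCl pH 7.5, 80 mM KCl, 4 mM MgCl2, BSA, DTT, yeast tRNA and Tween-20.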

[1] = designed as: OFF switch for flavin mononucleotide, no ligand
[2] = ligand present: flavin mononucleotide, designed as: OFF switch for flavin mononucleotide
[3] = designed as: ON switch for flavin mononucleotide, no ligand
[4] = ligand present: flavin mononucleotide, designed as: ON switch for flavin mononucleotide

| Sequence | apparent Kd [1] [nM] | apparent Kd [2] [nM] | apparent Kd [3] [nM] | apparent Kd [4] [nM] |
| --- | --- | --- | --- | --- |
| ACAUGAGGAUCACCCAUGUAUUUGUAGGAUAUACACAAUUCUUUAUUACUCUAAUUAAUAUGUUUGUAGAAGGACACUGCAUGA | 9.71 | 9.52 | – | – |
| ACAUGAGGAUCACCCAUGUGAAAAGAAUGGCUGACACAGAGAUAGGAUAUAUGUGCAUAUCUAACGUAGAAGGGUCAUGACUGG | 33.3 | 36.4 | – | – |
| ACAUGAGGAUCACCCAUGUGGAGUGAAGAAGGUGGUUACUUAAGACUCUUCCAUGUACUUAGGACUGAGGAUAUUCUAAUAUUU | – | – | 53.8 | 30.5 |
| ACAUGAGGAUCACCCAUGUUAAACGAGGAUAUUUGACUGCACAUGAGGUUCACCCAUGUUCUGCCGAAGAAGGUGUAAAUAAUU | – | – | 39.2 | 31.2 |
| ACAUGAGGAUCACCCAUGUUAAAUUAGGAUAUUUGACUGCACAUGAGGUUCACCCAUGUUCUACCGAAGAAGGGAUUAAUAAUU | – | – | 50 | 49.8 |
| ACAUGAGGAUCACCCAUGUUAUCAGGGACUUCAAUUAUUUGUAGAAGGAUGUUUUCUUGUUAGUCAUAGGAUAUACAAUUAAAU | 16 | 15.3 | – | – |
| ACAUGAGGAUCACCCAUGUUAUCCGGGACUUCAAUUGUAUCUAGAAGGCUGUCUGCUUGUUAGUCAGAGGAUAUAGAUUCAAAU | 12.4 | 11.1 | – | – |
| ACAUGAGGAUCACCCAUGUUCACAUAGGAUAUUGAUUAUAUUGGUUAUAGAAUAGUUAUAAUGCUCAAGAAGGAUGCCAGUUGU | – | – | 11 | 8.94 |
| ACAUGAGGAUCACCCAUGUUCGUUGAAGAAGGUACCAUUUACUUUAGUAGUAUUAAUUUAUUUGGUAAGGAUAUUCUCAUAAUU | – | – | 15.9 | 7.75 |
| ACAUGAGGAUCACCCAUGUUGAAUUAGGAUAUUUGACUGCACAUGAGGUUCACCCAUGUUCUACCGAAGAAGGGAUUAAUAAUU | – | – | 120 | 118 |
| ACAUGAGGAUCACCCAUGUUGAAUUAGGAUAUUUGACUGCACAUGAGGUUCACCCAUGUUCUACCGGAGAAGGGAUUAAUAAUU | – | – | 129 | 132 |
| ACAUGAGGAUCACCCAUGUUUACAUGGAUUAUUAAUCUUUGAUAGGAUAUGUUAGUUAAGUAUUUACAGAAGGAUCAAUACCAA | 15.9 | 12.2 | – | – |
| ACAUGAUACUAGGAUAUCAGCAUACUUCAAUGUUGAGAAGGAGUAACAUGAGGAUCACCCAUGUAUCCAACAUG | 46.9 | 219 | – | – |
| ACAUGCAUAGCGAUAUGAUCGAAAAGUCAUGUCGCAAAAUUUAGAAGGACAUGAGGAUCACCCAUGUAGGAUAUGGGAGCAUGA | – | – | 57.9 | 13.2 |
| ACAUUGCGAGGAUAUACAUGAGGAUCACCCAUGUGGUAGUGGAUACGGUAGGGCUAGUGUAGAAGGUGUCAUGG | 128 | 103 | – | – |
| ACCAAUGCAGGAUAUACAUGAGGAUCACCCAUGUAUAACCUACAUAGAUGAUUAUUAUGUAGAAGGGUAUUGGA | 13.2 | 12.9 | – | – |
| ACCACAGACCAGAAGGGUGAUCGGCCAUGAUACACAGGAUAUGGUCACAUGAGGAUCACCCAUGUAUGGGUUGUGUGACCCAGC | – | – | 70 | 91.7 |
| ACCAGGGAUUCAGGAUAUAUUAGCCGAGGCCGCGUAGAAGGGAAAUCCUGACAUGAGGAUCACCCAUGUCGACCCGCCUUCCUA | – | – | 47.6 | 46.8 |
| ACCAUUUACUAAUUUUCUAUACAUGAGGAUCACCCAUGUUUUGAGGAUAUCAGCGUGAAACACGCUGAGAAGGCAAAACAUUCG | 142 | 387 | – | – |
| ACCGAAUGAACAUGAGGAUCACCCAUGUACAGGAAACUGAAUGAGGAUAUCGAUAGCAAAGCUAUCGAGAAGGCAUGGGUCGGU | – | – | 285 | 69.7 |
| ACCUCACAUGAGGAUCACCCAUGUCAGGAUAUCUAUUAUUGCAGCGUUCCCGUCGCUGAGAGAAGGGACAUUAA | 14 | 16.8 | – | – |
| ACCUUACUGGUCAGGAUAUACAGUCUUUGGUGUGUGUAGAAGGGACAUGAGGAUCACCCAUGUAGGUUGCAUUA | 164 | 172 | – | – |
| ACGAAAACACAAAUGUUCCACGGUGCAGAAGGGUCCCUCACAUGAGGAUCACCCAUGUAACUCGGACAGGAUAUGCUUUUGGGA | – | – | 380 | 11.4 |
| ACGAAACAUGAGGAUCACCCAUGUGAGGAUAUGUAAAUAGUAAACAAAUAAGAAAUAAACAGAAGGCACACAGG | 32.9 | 67 | – | – |
| ACGACAAAAGUCGAACGAUGUAGCAGAAGGACAUGAGGAUCACCCAUGUAAAAUGUAACAGCCAUGUAGGAUAUGCUACAUCGA | 31.4 | 288 | – | – |
| ACGACUAGAGGAUAUACAUGAGGAUCACCCAUGUAACUGUCAGGAAACUGACGGAGAUGUAGAAGGCUAGUCGA | 16.8 | 37.4 | – | – |
| ACGACUAGAGGAUAUACAUGAGGAUCACCCAUGUAACUGUCAGGUGACUGACGGAGAUGUAGAAGGCUAGUCGA | 15.7 | 42.8 | – | – |
| ACGGCAGUCAGAGGAUAUGGUUACAUGAGGAUCACCCAUGUCAAGGGUCUAAUUAAGUAUAACUACUAGAAGGCUGAAGGCCUA | 154 | 113 | – | – |

| Sequence | apparent Kd [1] [nM] | apparent Kd [2] [nM] | apparent Kd [3] [nM] | apparent Kd [4] [nM] |
| --- | --- | --- | --- | --- |
| ACGUAUCUAGGAUAUACGCUGGGUACUAUUCUCAAGUCAAGACAUGAGGAUCACCCAUGUAGAAGGAGAAGCAA | 41 | 98.4 | – | – |
| ACGUGUUAUACAGGAUAUGUUUAGGUACAAUCAUCCAGCUAUUAAUUUAUUACAGAAGGGUAAACAUGAGGAUCACCCAUGUCA | 26 | 15.9 | – | – |
| ACGUUUAAUACAGGAUAUGUUCUUAUACUAUACAUUGCUUAUUACUUAAUUACAGAAGGGUAUAACAUGAGGAUCACCCAUGUA | – | – | 108 | 63.2 |
| ACGUUUUAUGCAGGAUAUUGACUUAUAUUUAAACAAGAAGGGCAUUACAUGAGGAUCACCCAUGUUAUCAUGGUAUUUAAGUUC | 40 | 60.4 | – | – |
| ACUAACGAAGGAUAUACUAACGAAACUAAUGCAUAGAUAAAACAUGAGGAUCACCCAUGUAGAAGGUCGAGACU | 22.5 | 25.5 | – | – |
| ACUAGAAGCGUGAGAUAUCACAUGAGGAUCACCCAUGUGACACAGGAUAUAACAAUAUCAGAAGGUUAGAAGGGUGAGCACGCC | – | – | 164 | 45.6 |
| ACUAUACGAGGAUAUACUGACGGGCCUCGGGCGUCCCUGAGACAUGAGGAUCACCCAUGUAGAAGGCGUAUACU | 38.4 | 216 | – | – |
| ACUAUACGAGGAUAUACUGUCGGGCCUCAGACAUAAAUAAGACAUGAGGAUCACCCAUGUAGAAGGCGUUUACU | 52.6 | 114 | – | – |
| ACUAUACGAGGAUAUACUGUCGGGCCUCGGGCAUACAUACGACAUGAGGAUCACCCAUGUAGAAGGCGUUUACU | 34.3 | 61.6 | – | – |
| ACUCGUGGACAGAAGGCGACAUGAGGAUCACCCAUGUUGGCUCGGGUAUGACCAAUCCGCAUGAUCGAGGAUAUGUCUGCGGGC | 326 | 16.1 | – | – |
| ACUGACAUGAGGAUCACCCAUGUCUUGAAUAGGUCAAAUUCACAGGAUAUGCACGCGGACAGAGUGCAGAAGGGUGAUGCAAUG | – | – | 44 | 11.8 |
| ACUGAGGACACAGGAUAUCCGGUUAGGGUAAUCGGAGAAGGGUGACGGCAUGUAGGAAGUCACAUGAGGAUCACCCAUGUGAGA | – | – | 182 | 83.5 |
| ACUGGGCGCCAACCCAUGUCUAUGGAGGAUAUUACUGCCGGUAUCUCACAUGAGGAUCACCCAUGUAAGAAGGCCAUAAGCACA | 34.3 | 176 | – | – |
| ACUGGGCGCCGACCCAUGUCUAUGGAGGAUAUUACUGCCGGUAUCUCACAUGAGGAUCACCCAUGUAAGAAGGCCAUAAACACC | 19.5 | 221 | – | – |
| ACUGGUGCAGGAUAUGCAAUCGUGCUUCGGCACGUAAGAUCACAUGAGGAUCACCCAUGUAGAAGGGCACCAGU | 20.3 | 65.7 | – | – |
| ACUGUUUGAUUCCUCUUAUACAUGAGGAUCACCCAUGUUAUCGAGGAUAUGCAUUAGAGUGUUUAGCAGAAGGCGAUGUAGUUG | 7.56 | 19.1 | – | – |
| ACUUGUAAGCAGAAGGCAGUCAUUAUAUUAAUCAUGUAGACAUGAGGAUCACCCAUGUAGAGUACUGAGGAUAUGCAUCGAUAG | 11 | 7.34 | – | – |
| ACUUGUUACUUAUUCAUUGAUUUGUAGGAUAUACGUACAUGAGGAUCACCCAUGUUACAUGUUAUGUAGAAGGACAUCUAAUUU | 12.2 | 12.6 | – | – |
| AGAAACUACGAGAAGGACAAAAACGGUGCCGCAAACAUGAGGAUCACCCAUGUAGGAUAUCGUAGUUUCAGGAUCGUGAGAUCA | 14.2 | 84.7 | – | – |
| AGAAACUACGAGAAGGACAUAUGACCAAGACUAAACAUGAGGAUCACCCAUGUAGGAUAUCGUAGUUUCAGGAUCGUGAGAUCA | 5.81 | 12.2 | – | – |
| AGAAACUACGAGAAGGACAUGUGGUCCUUCAAAAACAUGAGGAUCACCCAUGUAGGAUAUCGUAGUUUCAGGAUCGUGAGAUCA | 37.6 | 22.8 | – | – |
| AGAAACUACGAGAAGGACAUGUGGUCCUUCAGUAACAUGAGGAUCACCCAUGUAGGAUAUCGUAGUUUCAGGAUCGUGAGAUCA | 150 | 19.1 | – | – |
| AGAAAUUAGUGAGGAUAUGCAUAAAUUGUAGCUGCAGAAGGCACGGACCACAAGACAUGAGGAUCACCCAUGUGGUAUUUAGAU | 29.9 | 34.9 | – | – |
| AGAACAUGAGGAUCACCCAUGUAAAGGUCGGUCAAUAAGGGUGAGGAUAUGCUUAAAAUAAGGUAGCAGAAGGUACUUGGUGCA | – | – | 398 | 508 |
| AGAACGUCAGGAUAUCGAACAACAAGUAAAUAGAGAAGAAGCGAGAAGGGACAUGAGGAUCACCCAUGUAAGAA | 57.6 | 45.3 | – | – |
| AGAACUGAUAGAGGAUAUGUUUUACAUGAGGAUCACCCAUGUGUACAAGGAUCAAUAUAUUAGUAACAGAAGGCUAUUAGUGAG | 13.2 | 19.5 | – | – |
| AGACAGUGAGGAUAUGCAGUCGGUGUCACCUGAUGAGAAGAACAUGAGGAUCACCCAUGUAGAAGGCACAGGAA | 39 | 229 | – | – |
